Data as given in ChEMBL document CHEMBL4325893, “Synthesis and antibacterial profiles of targeted triclosan derivatives” (2019).
Converted amounts (≈) assume the structure as drawn.

What was measured:
Staphylococcus aureus [1] = experiment: Antibacterial activity against Staphylococcus aureus ATCC 6538 after 18 hrs; format: functional; settings: ATCC 6538, 18 h
In short: (§1)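 Broth microdilution in Nutrient Broth No. 2; stocks in ethanol diluted to 0.01–128 µg/ml (triclosan) or 0.25–256 µg/ml (glycosides). Overnight 37 °C NB2 cultures diluted 1 in 10^4 in saline and added to the dilutions. Incubation at 37 °C with agitation, OD read every 15 min; MIC is the lowest concentration preventing any OD rise after 18 h.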

Staphylococcus aureus [2] = experiment: Antibacterial activity against Staphylococcus aureus ATCC 6538P after 18 hrs; format: functional; in short: as §1
Staphylococcus aureus [3] = experiment: Antibacterial activity against Staphylococcus aureus ATCC 9144 after 18 hrs; format: functional; settings: ATCC 9144, 18 h; in short: as §1
Staphylococcus aureus [4] = experiment: Antibacterial activity against Staphylococcus aureus ATCC 25923 after 18 hrs; format: functional; settings: ATCC 25923, 18 h; in short: as §1
Staphylococcus aureus [5] = experiment: Antibacterial activity against Staphylococcus aureus ATCC 29213 after 18 hrs; format: functional; settings: ATCC 29213, 18 h; in short: as §1
Staphylococcus aureus [6] = experiment: Antibacterial activity against Staphylococcus aureus NCTC 13758 after 18 hrs; format: functional; settings: NCTC 13758, 18 h; in short: as §1
Staphylococcus aureus [7] = experiment: Antibacterial activity against Staphylococcus aureus OCC 104 after 18 hrs; format: functional; settings: OCC 104, 18 h; in short: as §1
Staphylococcus aureus [8] = experiment: Antibacterial activity against Staphylococcus aureus OCC 106 after 18 hrs; format: functional; settings: OCC 106, 18 h; in short: as §1
[9] = system: Staphylococcus epidermidis; experiment: Antibacterial activity against Staphylococcus epidermidis 155 after 18 hrs; format: functional; settings: Staphylococcus epidermidis, 155, 18 h; in short: as §1
[10] = system: Staphylococcus epidermidis; experiment: Antibacterial activity against Staphylococcus epidermidis ATCC 12228 after 18 hrs; format: functional; settings: ATCC 12228, 18 h; in short: as §1
[11] = system: Staphylococcus epidermidis; experiment: Antibacterial activity against Staphylococcus epidermidis ATCC 14990 after 18 hrs; format: functional; settings: ATCC 14990, 18 h; in short: as §1
[12] = system: Staphylococcus haemolyticus; experiment: Antibacterial activity against Staphylococcus haemolyticus OCC 2223 after 18 hrs; format: functional; settings: OCC 2223, 18 h
In short: (§2)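 Broth microdilution in Nutrient Broth No. 2. Ethanol stocks were diluted in broth to 0.01–128 µg/ml for triclosan and 0.25–256 µg/ml for glycosides. Overnight 37°C NB2 cultures were diluted 1 in 10^4 in saline and added to the wells. Plates were incubated at 37°C with OD read every 15 min after agitation. MIC was the lowest concentration giving no OD increase at 18 h.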

[13] = system: Staphylococcus saprophyticus; experiment: Antibacterial activity against Staphylococcus saprophyticus ATCC 15305 after 18 hrs; format: functional; settings: ATCC 15305, 18 h; in short: as §2
Streptococcus agalactiae = experiment: Antibacterial activity against Streptococcus agalactiae OCC 182 after 18 hrs; format: functional; settings: OCC 182, 18 h; in short: as §2
Streptococcus pneumoniae [14] = experiment: Antibacterial activity against Streptococcus pneumoniae 6305 after 18 hrs; format: functional; settings: Streptococcus pneumoniae, 6305, 18 h; in short: as §2
Streptococcus pneumoniae [15] = experiment: Antibacterial activity against Streptococcus pneumoniae ATCC 49619 after 18 hrs; format: functional; settings: ATCC 49619, 18 h; in short: as §2
Streptococcus pyogenes = experiment: Antibacterial activity against Streptococcus pyogenes ATCC 19615 after 18 hrs; format: functional; settings: ATCC 19615, 18 h; in short: as §2
Streptococcus viridans = experiment: Antibacterial activity against Streptococcus viridans OCC 234 after 18 hrs; format: functional; settings: OCC 234, 18 h; in short: as §2
[16] = system: Salmonella enterica subsp. enterica serovar Abony; experiment: Antibacterial activity against Salmonella enterica subspecies enterica serotype Abony NCTC 6017 after 18 hrs; format: functional; settings: NCTC 6017, 18 h; in short: as §1
[17] = Antibacterial activity against Salmonella enterica subspecies enterica serotype Arizonae OCC 706 after 18 hrs; format: functional, Salmonella enterica subsp. enterica serovar Arizonae; settings: OCC 706, 18 h; in short: as §1
[18] = Antibacterial activity against Salmonella enterica subspecies enterica serotype Dublin OCC 627 after 18 hrs; format: functional, Salmonella enterica subsp. enterica serovar Dublin; settings: OCC 627, 18 h; in short: as §1
Salmonella enteritidis = experiment: Antibacterial activity against Salmonella enterica subspecies enterica serotype Enteritidis 13076 after 18 hrs; format: functional, Salmonella enterica subsp. enterica serovar Enteritidis; settings: Salmonella enterica, 13076, 18 h; in short: as §1
[19] = Antibacterial activity against Salmonella enterica subspecies enterica serotype Indiana OCC 597 after 18 hrs; format: functional, Salmonella enterica subsp. enterica serovar Indiana; settings: OCC 597, 18 h; in short: as §1
[20] = Antibacterial activity against Salmonella enterica subspecies enterica serotype Infantis OCC 2133 after 18 hrs; format: functional, Salmonella enterica subsp. enterica serovar Infantis; settings: OCC 2133, 18 h; in short: as §1
[21] = Antibacterial activity against Salmonella enterica subspecies enterica serotype Nottingham NCTC 7832 after 18 hrs; format: functional, Salmonella enterica subsp. enterica serovar Nottingham; settings: NCTC 7832, 18 h; in short: as §1
[22] = Antibacterial activity against Salmonella enterica subspecies enterica serotype Poona NCTC 4840 after 18 hrs; format: functional, Salmonella enterica subsp. enterica serovar Poona; settings: NCTC 4840, 18 h; in short: as §1
[23] = Antibacterial activity against Salmonella enterica subspecies enterica serotype Pullorum OCC 273 after 18 hrs; format: functional, Salmonella enterica subsp. enterica serovar Pullorum; settings: OCC 273, 18 h; in short: as §1
Salmonella typhimurium = experiment: Antibacterial activity against Salmonella enterica subspecies enterica serotype typhimurium ATCC 14028 after 18 hrs; format: functional, Salmonella enterica subsp. enterica serovar Typhimurium; settings: ATCC 14028, 18 h; in short: as §1
[24] = Antibacterial activity against Salmonella enterica subspecies enterica serotype Virchow NCTC 5742 after 18 hrs; format: functional, Salmonella enterica subsp. enterica serovar Virchow; settings: NCTC 5742, 18 h; in short: as §1

MIC (Staphylococcus aureus [1]): 2 to 8 µg/mL (≈ 4.43 to 17.7 µM)
MIC (Staphylococcus aureus [2]): 2 to 8 µg/mL (≈ 4.43 to 17.7 µM)
MIC (Staphylococcus aureus [3]): 2 to 8 µg/mL (≈ 4.43 to 17.7 µM)
MIC (Staphylococcus aureus [4]): 2 to 8 µg/mL (≈ 4.43 to 17.7 µM)
MIC (Staphylococcus aureus [5]): 2 to 8 µg/mL (≈ 4.43 to 17.7 µM)
MIC (Staphylococcus aureus [6]): 2 to 8 µg/mL (≈ 4.43 to 17.7 µM)
MIC (Staphylococcus aureus [7]): 2 to 8 µg/mL (≈ 4.43 to 17.7 µM)
MIC (Staphylococcus aureus [8]): 2 to 8 µg/mL (≈ 4.43 to 17.7 µM)
MIC [9]: 4 to 8 µg/mL (≈ 8.86 to 17.7 µM)
MIC [10]: 4 to 8 µg/mL (≈ 8.86 to 17.7 µM)
MIC [11]: 4 to 8 µg/mL (≈ 8.86 to 17.7 µM)
MIC [13]: 32 µg/mL (≈ 70.8 µM)
MIC (Streptococcus agalactiae): 128 µg/mL (≈ 283 µM)
MIC (Streptococcus pneumoniae [14]): 64 µg/mL (≈ 142 µM)
MIC (Streptococcus pneumoniae [15]): 64 µg/mL (≈ 142 µM)
MIC (Streptococcus pyogenes): 32 µg/mL (≈ 70.8 µM)
MIC (Streptococcus viridans): 128 µg/mL (≈ 283 µM)
MIC [16]: 16 to 64 µg/mL (≈ 35.4 to 142 µM)
MIC [17]: 16 to 64 µg/mL (≈ 35.4 to 142 µM)
MIC [18]: 16 to 64 µg/mL (≈ 35.4 to 142 µM)
MIC (Salmonella enteritidis): 16 to 64 µg/mL (≈ 35.4 to 142 µM)
MIC [19]: 16 to 64 µg/mL (≈ 35.4 to 142 µM)
MIC [20]: 16 to 64 µg/mL (≈ 35.4 to 142 µM)
MIC [21]: 16 to 64 µg/mL (≈ 35.4 to 142 µM)
MIC [22]: 16 to 64 µg/mL (≈ 35.4 to 142 µM)
MIC [23]: 16 to 64 µg/mL (≈ 35.4 to 142 µM)
MIC (Salmonella typhimurium): 16 to 64 µg/mL (≈ 35.4 to 142 µM)
MIC [24]: 16 to 64 µg/mL (≈ 35.4 to 142 µM)
SMILES: OC[C@H]1O[C@H](Oc2cc(Cl)ccc2Oc2ccc(Cl)cc2Cl)[C@@H](O)[C@@H](O)[C@@H]1O
MIC [12]: 8 µg/mL (≈ 17.7 µM)
